# ChEMBL document CHEMBL3616436, “Synthesis, cytotoxicity and antimicrobial activity of thiourea derivatives incorporating 3-(trifluoromethyl)phenyl moiety” (Eur J Med Chem, 2015)
# Activity calls are given as the source filed them. No cut-off for these calls is given here.
# Assays:
# [1] = system: Pseudomonas aeruginosa; assay: Antimicrobial activity against Pseudomonas aeruginosa ATCC 27863 after 18 hrs by twofold serial microdilution method; type: functional, organism-based
# [2] = system: Coxsackievirus B5; assay: Antiviral activity against Human coxsackievirus B5 ATCC VR-29 infected in African green monkey Vero 76 cells assessed as reduction of virus-plaque formation after 3 days by crystal violet staining; type: functional, organism-based; conditions: Enterovirus B, ATCC VR-29, Vero, 72 h
# How it was run: (§1)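 Plaque reduction: Vero-76 at 2x10^5 cells/well grown to confluent monolayers, infected 2 h at 50–100 PFU/well; after removing unadsorbed virus, overlay of D-MEM, 1% inactivated FBS, 0.75% methylcellulose with or without serial compound dilutions; 3 days at 37°C, fixed and stained with crystal violet in 50% ethanol, plaques counted; EC50 by linear regression.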
# [3] = system: Human alphaherpesvirus 1; assay: Antiviral activity against Human herpesvirus 1 KOS ATCC VR-1493 infected in African green monkey Vero 76 cells assessed as reduction of virus-plaque formation after 3 days by crystal violet staining; type: functional, organism-based; conditions: Human alphaherpesvirus 1, KOS ATCC VR1493, Vero, 72 h; how it was run: as §1
# [4] = system: Yellow fever virus; assay: Antiviral activity against Yellow fever virus 17D infected in BHK cells assessed as protection against virus-induced cytopathogenicity after 3 to 4 days by MTT assay; type: functional, cell-based
# [5] = system: Candida parapsilosis; assay: Antimicrobial activity against Candida parapsilosis ATCC 22019 after 24 hrs by twofold serial microdilution method; type: functional, organism-based
# [6] = system: Vesicular stomatitis virus; assay: Antiviral activity against Vesicular stomatitis virus ATCC VR 1540 infected in African green monkey Vero 76 cells assessed as reduction of virus-plaque formation after 2 days by crystal violet staining; type: functional, organism-based; conditions: ATCC VR 1540, Vero, 48 h
# [7] = Cytotoxicity against African green monkey Vero 76 cells assessed as cell viability after 48 to 96 hrs by crystal violet staining; type: cell-based; conditions: chlorocebus sabaeus
# [8] = Cytotoxicity against human MT4 cells; type: cell-based
# [9] = system: Mammalian orthoreovirus 1; assay: Antiviral activity against Reovirus type-1 ATCC VR-214 infected in BHK cells assessed as protection against virus-induced cytopathogenicity after 3 to 4 days by MTT assay; type: functional, cell-based; conditions: Mammalian orthoreovirus 1, ATCC VR-214, BHK
# How it was run: (§2)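 Cells seeded in 96-well plates (BHK 5x10^4, MDBK 3x10^4 cells/well), grown overnight to confluence, infected at m.o.i. 0.01 (BHK for Reo-1, MDBK for BVDV); serial compound dilutions in maintenance medium with 0.5% inactivated FBS added after 1 h; viability by MTT after 3–4 days at 37°C; EC50 for 50% protection by linear regression.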
# [10] = system: Escherichia coli; assay: Antimicrobial activity against Escherichia coli ATCC 25922 after 18 hrs by twofold serial microdilution method; type: functional, organism-based
# [11] = system: Escherichia coli; assay: Antimicrobial activity against Escherichia coli ATCC 10538 after 18 hrs by twofold serial microdilution method; type: functional, organism-based
# [12] = system: Candida albicans; assay: Antimicrobial activity against Candida albicans ATCC 90028 after 24 hrs by twofold serial microdilution method; type: functional, organism-based
# [13] = system: Escherichia coli; assay: Antimicrobial activity against Escherichia coli NCTC 8196 after 18 hrs by twofold serial microdilution method; type: functional, organism-based
# [14] = system: WIL2-NS; assay: Cytotoxicity against human WIL2-NS cells after 96 hrs by MTT assay; type: functional
# How it was run: (§3)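 Leukaemia/lymphoma lines seeded at 1×10^5 cells/ml in RPMI-1640 with 10% FCS and penicillin/streptomycin; incubated with serial dilutions at 37°C, 5% CO2; viability by MTT after 96 h; value is concentration reducing proliferation by 50%, with untreated controls undergoing at least three rounds of multiplication.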
# [15] = system: Human immunodeficiency virus 1; assay: Antiviral activity against HIV1 3B infected in human MT4 cells assessed as protection against virus-induced cytopathogenicity by MTT assay; type: functional, organism-based; conditions: Human immunodeficiency virus 1, 3B
# [16] = Antiviral activity against Bovine viral diarrhea virus 1-NADL ATCC VR-534 infected in MDBK cells assessed as protection against virus-induced cytopathogenicity after 3 to 4 days by MTT assay; type: functional, cell-based; conditions: Bovine viral diarrhea virus isolates and strains, ATCC VR-534, MDBK; how it was run: as §2
# [17] = system: Vaccinia virus; assay: Antiviral activity against Human Vaccinia virus ATCC VR-1549 infected in African green monkey Vero 76 cells assessed as reduction of virus-plaque formation after 3 days by crystal violet staining; type: functional, organism-based; conditions: Orthopoxvirus vaccinia, ATCC VR-1549, Vero, 72 h
# [18] = Cytotoxicity against bovine MDBK cells assessed as cell viability after 48 to 96 hrs by MTT assay; type: cell-based, Bos taurus; conditions: cattle
# [19] = system: Bordetella bronchiseptica; assay: Antimicrobial activity against Bordetella bronchiseptica ATCC 4617 after 18 hrs by twofold serial microdilution method; type: functional, organism-based
# [20] = system: Pseudomonas aeruginosa; assay: Antimicrobial activity against Pseudomonas aeruginosa NCTC 6749 after 18 hrs by twofold serial microdilution method; type: functional, organism-based
# [21] = system: Pseudomonas aeruginosa; assay: Antimicrobial activity against Pseudomonas aeruginosa ATCC 15442 after 18 hrs by twofold serial microdilution method; type: functional, organism-based
# [22] = system: Candida albicans; assay: Antimicrobial activity against Candida albicans ATCC 10231 after 24 hrs by twofold serial microdilution method; type: functional, organism-based
# [23] = system: CCRF-SB; assay: Cytotoxicity against human CCRF-SB cells after 96 hrs by MTT assay; type: functional; how it was run: as §3
# [24] = Cytotoxicity against BHK cells assessed as cell viability after 48 to 96 hrs by MTT assay; type: cell-based, Mesocricetus auratus; conditions: hamster
# [25] = system: Poliovirus 1; assay: Antiviral activity against Poliovirus type 1 ATCC VR-1562 infected in African green monkey Vero 76 cells assessed as reduction of virus-plaque formation after 2 days by crystal violet staining; type: functional, organism-based; conditions: Enterovirus C, ATCC VR-1562, Vero, 48 h
# [26] = system: CCRF-CEM; assay: Cytotoxicity against human CCRF-CEM cells after 96 hrs by MTT assay; type: functional; how it was run: as §3
smiles,measurement,setting,value
FC(F)(F)c1cccc(NC(=S)Nc2ccc(I)cc2)c1,Activity,[1],inactive
same,EC50,[2],> 9.5 µM
same,EC50,[3],> 9.5 µM
same,EC50,[4],> 9.4 µM
same,Activity,[5],inactive
same,EC50,[6],> 9.5 µM
same,CC50,[7],9.5 µM
same,CC50,[8],10 µM
same,EC50,[9],> 9.4 µM
same,Activity,[10],inactive
same,Activity,[11],inactive
same,Activity,[12],inactive
same,Activity,[13],inactive
same,CC50,[14],8 µM
same,EC50,[15],> 10.5 µM
same,EC50,[16],> 9.5 µM
same,EC50,[17],> 9.5 µM
same,CC50,[18],9.5 µM
same,Activity,[19],inactive
same,Activity,[20],inactive
same,Activity,[21],inactive
same,Activity,[22],inactive
same,CC50,[23],9.1 µM
same,CC50,[24],9.4 µM
same,EC50,[25],> 9.5 µM
same,CC50,[26],8 µM
